Experimental data published in ChEMBL document CHEMBL2375348, “Aminopropylindenes derived from Grundmann's ketone as a novel chemotype of oxidosqualene cyclase inhibitors” (Eur J Med Chem, 2013).

Tests used:
[1] = molecular target: Cycloartenol synthase (Arabidopsis thaliana, UniProt P38605); assay: Inhibition of Arabidopsis thaliana cycloartenol synthase expressed in Saccharomyces cerevisiae SMY8[pSM60.21] using [14C]-(3S)-2,3-oxidosqualene as substrate
Outline: (§1)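 ERG7-deficient hem1 yeast SMY8 strains were grown aerobically at 30 °C in YPD with hemin and ergosterol, then induced in YPG with hemin (plus ergosterol for A. thaliana). Lyticase/Potter homogenates were incubated with [14C]-(3S)-2,3-oxidosqualene (1000 cpm) at increasing inhibitor levels. Reactions were stopped with KOH/MeOH and saponified at 80 °C for 30 min; extracted conversion was read by TLC radioscan. IC50 came from nonlinear regression; two experiments, each in duplicate.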

[2] = molecular target: T1, Lanosterol synthase (Pneumocystis carinii, UniProt Q96WJ0); assay: Inhibition of Pneumocystis carinii lanosterol synthase expressed in Saccharomyces cerevisiae SMY8[pBJ4.21] using [14C]-(3S)-2,3-oxidosqualene as substrate; outline: as §1
T1 sequence (Q96WJ0 whole entry): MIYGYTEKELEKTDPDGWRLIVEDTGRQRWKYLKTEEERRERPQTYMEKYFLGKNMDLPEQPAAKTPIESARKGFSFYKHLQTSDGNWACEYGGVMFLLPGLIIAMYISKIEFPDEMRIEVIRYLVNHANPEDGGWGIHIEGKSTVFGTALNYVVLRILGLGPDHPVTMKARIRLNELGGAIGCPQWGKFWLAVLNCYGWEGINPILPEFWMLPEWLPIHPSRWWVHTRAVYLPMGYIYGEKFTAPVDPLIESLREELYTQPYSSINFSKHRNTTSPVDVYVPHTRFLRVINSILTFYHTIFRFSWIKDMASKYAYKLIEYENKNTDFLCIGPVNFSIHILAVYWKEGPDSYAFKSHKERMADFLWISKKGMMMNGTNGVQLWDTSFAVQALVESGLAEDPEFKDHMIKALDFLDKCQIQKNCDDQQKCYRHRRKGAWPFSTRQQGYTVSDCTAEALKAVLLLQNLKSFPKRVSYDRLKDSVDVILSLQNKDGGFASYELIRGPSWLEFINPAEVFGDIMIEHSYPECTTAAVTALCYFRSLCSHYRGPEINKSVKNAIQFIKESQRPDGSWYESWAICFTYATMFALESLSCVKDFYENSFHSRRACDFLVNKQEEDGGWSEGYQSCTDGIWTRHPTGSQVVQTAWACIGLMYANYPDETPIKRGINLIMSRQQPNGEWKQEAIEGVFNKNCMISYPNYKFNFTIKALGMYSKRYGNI

[3] = Inhibition of Trypanosoma cruzi lanosterol synthase expressed in Saccharomyces cerevisiae SMY8[pBJ1.21] using [14C]-(3S)-2,3-oxidosqualene as substrate; outline: as §1
[4] = molecular target: T2, Lanosterol synthase (Homo sapiens, UniProt P48449); assay: Inhibition of human lanosterol synthase expressed in Saccharomyces cerevisiae SMY8[pSOB1.1] using [14C]-(3S)-2,3-oxidosqualene as substrate
T2 sequence (P48449 whole entry): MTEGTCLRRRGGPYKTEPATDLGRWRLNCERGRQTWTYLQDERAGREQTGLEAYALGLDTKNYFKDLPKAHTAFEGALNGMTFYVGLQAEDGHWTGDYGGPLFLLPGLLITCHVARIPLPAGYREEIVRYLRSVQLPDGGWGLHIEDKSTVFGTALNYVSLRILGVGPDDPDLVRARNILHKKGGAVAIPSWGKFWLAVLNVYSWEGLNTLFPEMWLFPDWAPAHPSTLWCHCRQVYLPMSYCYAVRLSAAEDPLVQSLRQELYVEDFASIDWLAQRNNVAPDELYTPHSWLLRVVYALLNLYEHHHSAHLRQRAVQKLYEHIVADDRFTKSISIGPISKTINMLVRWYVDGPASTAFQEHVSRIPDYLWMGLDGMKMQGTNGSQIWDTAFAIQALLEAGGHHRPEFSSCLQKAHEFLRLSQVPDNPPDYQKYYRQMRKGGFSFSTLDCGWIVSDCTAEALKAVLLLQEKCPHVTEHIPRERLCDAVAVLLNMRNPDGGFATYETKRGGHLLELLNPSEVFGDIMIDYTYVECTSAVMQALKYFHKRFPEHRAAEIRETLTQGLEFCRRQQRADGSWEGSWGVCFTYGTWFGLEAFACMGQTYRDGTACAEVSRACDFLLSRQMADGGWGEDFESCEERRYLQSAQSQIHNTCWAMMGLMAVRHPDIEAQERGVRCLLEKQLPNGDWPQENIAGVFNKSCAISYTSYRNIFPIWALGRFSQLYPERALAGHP

[5] = molecular target: T3, Lanosterol synthase ERG7 (Saccharomyces cerevisiae S288c, UniProt P38604); assay: Inhibition of wild type yeast lanosterol synthase expressed in Saccharomyces cerevisiae SMY8[pSM61.21] using [14C]-(3S)-2,3-oxidosqualene as substrate; outline: as §1
T3 sequence (P38604 whole entry): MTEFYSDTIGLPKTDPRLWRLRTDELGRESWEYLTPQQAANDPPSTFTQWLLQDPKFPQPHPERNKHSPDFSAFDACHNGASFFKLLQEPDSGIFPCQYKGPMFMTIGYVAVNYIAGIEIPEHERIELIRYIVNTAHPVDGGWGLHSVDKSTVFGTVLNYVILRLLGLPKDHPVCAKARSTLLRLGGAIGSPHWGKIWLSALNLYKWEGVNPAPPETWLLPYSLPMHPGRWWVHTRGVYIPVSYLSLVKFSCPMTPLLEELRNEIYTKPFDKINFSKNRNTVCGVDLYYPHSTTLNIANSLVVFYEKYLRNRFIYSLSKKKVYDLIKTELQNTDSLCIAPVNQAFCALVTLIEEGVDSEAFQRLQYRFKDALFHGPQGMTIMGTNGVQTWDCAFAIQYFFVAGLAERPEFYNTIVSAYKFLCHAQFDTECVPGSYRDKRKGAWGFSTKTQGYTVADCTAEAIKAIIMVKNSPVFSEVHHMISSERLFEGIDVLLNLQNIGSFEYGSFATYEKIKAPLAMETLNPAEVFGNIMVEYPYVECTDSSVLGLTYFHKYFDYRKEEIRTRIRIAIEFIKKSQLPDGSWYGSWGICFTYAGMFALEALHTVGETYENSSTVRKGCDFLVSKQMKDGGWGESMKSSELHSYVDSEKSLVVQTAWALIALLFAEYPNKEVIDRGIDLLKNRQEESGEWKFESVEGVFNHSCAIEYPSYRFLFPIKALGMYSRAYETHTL

[6] = tested on: HL-60; assay: Cytotoxicity against human HL60 cells after 24 hrs by MTT assay; assay type: cell-based; conditions: HL-60, 24 h
[7] = tested on: HL-60; assay: Inhibition of cholesterol biosynthesis in human HL60 cells at 1 uM; assay type: functional
Outline: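 HL-60 cells were incubated with 2-13C-acetate and inhibitor at 1 μM, in triplicate. Newly made 13C-labelled cholesterol was separated from pre-existing unlabelled cholesterol by GC-MS. Decrease in cholesterol biosynthesis was expressed against untreated controls.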

Cycloartenol synthase, sequence (P38605 whole entry): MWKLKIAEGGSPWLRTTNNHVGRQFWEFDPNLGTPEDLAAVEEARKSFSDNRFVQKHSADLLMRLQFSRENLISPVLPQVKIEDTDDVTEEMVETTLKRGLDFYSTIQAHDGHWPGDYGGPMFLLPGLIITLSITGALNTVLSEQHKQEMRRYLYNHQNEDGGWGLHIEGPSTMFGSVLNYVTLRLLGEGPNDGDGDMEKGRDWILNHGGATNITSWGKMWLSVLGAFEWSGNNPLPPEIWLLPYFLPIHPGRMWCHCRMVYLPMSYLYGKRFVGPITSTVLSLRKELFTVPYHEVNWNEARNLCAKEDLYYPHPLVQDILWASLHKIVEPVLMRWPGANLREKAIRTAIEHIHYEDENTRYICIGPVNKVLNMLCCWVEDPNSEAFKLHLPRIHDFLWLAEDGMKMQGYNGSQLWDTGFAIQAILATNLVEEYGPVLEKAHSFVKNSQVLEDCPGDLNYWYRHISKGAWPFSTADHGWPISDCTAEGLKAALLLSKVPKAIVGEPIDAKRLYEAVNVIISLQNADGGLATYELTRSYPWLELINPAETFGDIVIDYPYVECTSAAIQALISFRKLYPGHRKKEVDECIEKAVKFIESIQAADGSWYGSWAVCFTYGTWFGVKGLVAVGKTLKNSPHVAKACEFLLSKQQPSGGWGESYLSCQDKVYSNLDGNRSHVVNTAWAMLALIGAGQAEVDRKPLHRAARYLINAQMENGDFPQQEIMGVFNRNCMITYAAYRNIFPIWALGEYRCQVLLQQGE

Structure (SMILES)	IC50 [1] [µM]	IC50 [2] [µM]	IC50 [4] [µM]	IC50 [5] [µM]	IC50 [3] [µM]	IC50 [6] [µM]	inhibition at 1 µM [7] [%]
CN(C)Cc1ccc(C2CCC(N(C)C(=O)c3ccc(Cl)cc3)CC2)cc1 (configuration not stated)	–	–	–	–	–	> 50	60
CNCCCC1=C2CC[C@H]([C@H](C)CCCC(C)C)[C@@]2(C)CCC1	> 20	> 20	> 20	> 20	> 20	> 100	–
CC(C)CCC[C@@H](C)[C@H]1CCC2=C(CCC[N+](C)(C)[O-])CCC[C@@]21C	1.3	15	> 20	2.5	3	20	–
C=CCN(C)CCCCCCOc1ccc(C(=O)c2ccc(Br)cc2)c(F)c1	–	–	–	–	–	8	> 90

Continued, in another order:

IC50 [1] [µM]	IC50 [2] [µM]	IC50 [4] [µM]	IC50 [5] [µM]	Structure (SMILES)	IC50 [3] [µM]	IC50 [6] [µM]	inhibition at 1 µM [7] [%]
0.2	11	12.5	4.2	CC(C)CCC[C@@H](C)[C@H]1CCC2=C(CCC[n+]3ccccc3)CCC[C@@]21C	> 20	3.5	–
0.6	0.9	1	1.5	C=CCN(C)CCCC1=C2CC[C@H]([C@H](C)CCCC(C)C)[C@@]2(C)CCC1	0.8	> 100	> 90
0.3	13	4.5	1.3	CC(C)CCC[C@@H](C)[C@H]1CCC2=C(CCCN(C)C)CCC[C@@]21C	0.6	> 100	> 90
0.5	17	11.9	2.1	CC(C)CCC[C@@H](C)[C@H]1CCC2=C(CCCN3CCCCC3)CCC[C@@]21C	> 20	> 100	–
